Columns and labels:
[1] = AUC in fed cynomolgus monkey at 30 mg/kg, po; type: ADME, organism-based, Macaca fascicularis; set-up: dose 30 mg/kg, route oral; details: plasma
Method in brief: (§1)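 Given orally as crystalline sodium salt to fed male Sprague Dawley rats (30–500 mg/kg) or fed male Cynomolgus monkeys (10–100 mg/kg) to assess dose exposure; plasma AUC and Cmax determined.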

Cytochrome P450 2C19 [2] = biological target: T1, Cytochrome P450 2C19 (Homo sapiens, UniProt P33261); test: Inhibition of […] in human liver microsomes measured after concurrent incubation; type: ADME
Cytochrome P450 2C9 [3] = biological target: T2, Cytochrome P450 2C9 (Homo sapiens, UniProt P11712); test: Inhibition of CYP2C9 in human liver microsomes measured after compound pre-incubation; type: ADME
Method in brief: (§2)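 Human liver microsomes; CYP inhibition measured with compound added concurrently or after pre-incubation; concentration inhibiting 50% of enzyme activity determined.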

[4] = AUC in fed Sprague-Dawley rat at 30 mg/kg, po; type: ADME, organism-based; set-up: dose 30 mg/kg, route oral; details: plasma; method in brief: as §1
Cytochrome P450 2C9 [5] = biological target: T2, Cytochrome P450 2C9; test: Inhibition of CYP2C9 in human liver microsomes measured after concurrent incubation; type: ADME; method in brief: as §2
Rattus norvegicus [6] = test: Toxicity in rat assessed as mortality at 250 to 2000 mg/kg measured up to 1 day; type: organism-based; set-up: dose 250-2000 mg/kg; details: in vivo, 24 h
Method in brief: (§3)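 Single-dose rat toxicity study with dose groups of 250, 500, 1000 and 2000 mg/kg. Animals were monitored for clinical signs of toxicity, including stool appearance, and for mortality.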

[7] = Irreversible inhibition of HCV1b NS5B delta21 polymerase by radiolabeled nucleotide incorporation assay; set-up: species or system Hepatitis C virus subtype 1b
Cynomolgus monkey = test: Drug metabolism in cynomolgus monkey assessed as sulfate conjugate formation administered as single oral dose; type: ADME, organism-based, Macaca fascicularis; details: in vivo
Method in brief: (§4)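 Radiolabeled [3H] compound given as single oral dose to monkey; bile and urine excretion and metabolites profiled, including parent fraction in bile and glutathione or sulfate conjugates.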

Cytochrome P450 2D6 = Cytochrome P450 2D6 (Homo sapiens, UniProt P10635); test: Inhibition of CYP2D6 in human liver microsomes measured after concurrent incubation; type: ADME; method in brief: as §2
[8] = Cmax in fed cynomolgus monkey at 30 mg/kg, po; type: ADME, organism-based, Macaca fascicularis; set-up: dose 30 mg/kg, route oral; details: in vivo; method in brief: as §1
[9] = Cmax in fed Sprague-Dawley rat at 250 mg/kg, po; type: ADME, organism-based; set-up: dose 250 mg/kg, route oral; details: in vivo; method in brief: as §1
[10] = AUC in fed Sprague-Dawley rat at 100 mg/kg, po; type: ADME, organism-based; set-up: dose 100 mg/kg, route oral; details: plasma; method in brief: as §1
[11] = Cmax in fed Sprague-Dawley rat at 100 mg/kg, po; type: ADME, organism-based; set-up: dose 100 mg/kg, route oral; details: in vivo; method in brief: as §1
[12] = Cmax in fed Sprague-Dawley rat at 500 mg/kg, po; type: ADME, organism-based; set-up: dose 500 mg/kg, route oral; details: in vivo; method in brief: as §1
[13] = Drug excretion in cynomolgus monkey bile assessed as parent compound administered as single oral dose; type: ADME, Macaca fascicularis; details: read-out: Drug excretion; method in brief: as §4
hERG (KCNH2) = hERG (KCNH2) (Homo sapiens, UniProt Q12809); test: Inhibition of human ERG at 2 uM by voltage clamp assay
[14] = Cmax in fed Sprague-Dawley rat at 30 mg/kg, po; type: ADME, organism-based; set-up: dose 30 mg/kg, route oral; details: in vivo; method in brief: as §1
Cytochrome P450 2D4 = biological target: T3, Cytochrome P450 2D4 (Rattus norvegicus, UniProt Q64680); test: Inhibition of rat CYP2D4 measured after compound pre-incubation; type: ADME
T3 sequence (Q64680 whole entry): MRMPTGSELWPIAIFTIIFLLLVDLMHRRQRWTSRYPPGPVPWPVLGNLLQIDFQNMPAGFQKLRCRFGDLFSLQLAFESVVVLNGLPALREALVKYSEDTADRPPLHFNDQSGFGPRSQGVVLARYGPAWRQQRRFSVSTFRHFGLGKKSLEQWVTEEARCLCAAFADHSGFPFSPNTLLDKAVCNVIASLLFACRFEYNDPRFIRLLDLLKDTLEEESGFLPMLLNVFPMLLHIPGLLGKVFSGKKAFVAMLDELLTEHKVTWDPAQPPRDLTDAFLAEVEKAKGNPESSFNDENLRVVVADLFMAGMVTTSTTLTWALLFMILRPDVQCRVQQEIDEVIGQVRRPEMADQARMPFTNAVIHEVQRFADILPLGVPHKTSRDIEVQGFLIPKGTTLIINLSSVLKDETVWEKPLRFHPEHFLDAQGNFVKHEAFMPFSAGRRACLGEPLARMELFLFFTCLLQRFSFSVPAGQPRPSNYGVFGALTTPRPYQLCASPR

Hepatitis C virus = test: Antiviral activity against HCV Con1 in eplicon cells after 3 days by RT-PCR analysis; type: functional, organism-based, Hepacivirus hominis; details: isolate Con1, 72 h
Method in brief: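 HCV 1b-Con1 replicon cells seeded at 5000 cells/well one day before treatment; inhibitor in DMSO added as 10 serial twofold dilutions in duplicate (final 0.5% DMSO, 5% FBS). Harvested 3 days post dosing; replicon RNA quantified by real-time RT-PCR (Taqman), GAPDH RNA as endogenous control; EC50 calculated.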

Cytochrome P450 1A2 [15] = biological target: T4, Cytochrome P450 1A2 (Homo sapiens, UniProt P05177); test: Inhibition of CYP1A2 in human liver microsomes measured after compound pre-incubation; type: ADME; method in brief: as §2
T4 sequence (P05177 whole entry): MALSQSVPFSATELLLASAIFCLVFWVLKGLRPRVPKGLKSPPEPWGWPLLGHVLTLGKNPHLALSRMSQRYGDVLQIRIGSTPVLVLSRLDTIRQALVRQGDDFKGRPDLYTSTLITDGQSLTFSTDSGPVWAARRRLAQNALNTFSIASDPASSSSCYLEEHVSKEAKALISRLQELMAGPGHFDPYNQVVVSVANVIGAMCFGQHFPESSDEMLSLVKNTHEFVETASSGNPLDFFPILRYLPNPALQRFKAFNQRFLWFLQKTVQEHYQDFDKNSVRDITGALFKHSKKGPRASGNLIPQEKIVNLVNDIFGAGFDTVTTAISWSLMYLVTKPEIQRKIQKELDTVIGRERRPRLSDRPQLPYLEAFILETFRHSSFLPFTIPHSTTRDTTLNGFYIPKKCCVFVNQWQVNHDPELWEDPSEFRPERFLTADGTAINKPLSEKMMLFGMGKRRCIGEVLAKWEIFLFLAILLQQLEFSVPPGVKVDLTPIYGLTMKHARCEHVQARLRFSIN

Salmonella typhimurium [16] = test: Induction of mutagenicity in Salmonella Typhimurium TA 97a by mini-Ames assay; type: toxicity, organism-based; details: salmonella enterica subsp. enterica serovar typhimurium
Method in brief: (§5)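 Mini-Ames mutagenicity test against Salmonella strains TA 97a, TA 100 and TA 102.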

[17] = AUC in fed Sprague-Dawley rat at 250 mg/kg, po; type: ADME, organism-based; set-up: dose 250 mg/kg, route oral; details: plasma; method in brief: as §1
[18] = AUC in fed cynomolgus monkey at 100 mg/kg, po; type: ADME, organism-based, Macaca fascicularis; set-up: dose 100 mg/kg, route oral; details: plasma; method in brief: as §1
[19] = AUC in fed cynomolgus monkey at 10 mg/kg, po; type: ADME, organism-based, Macaca fascicularis; set-up: dose 10 mg/kg, route oral; details: plasma; method in brief: as §1
Rattus norvegicus [20] = test: Toxicity in rat at 10 to 500 mg/kg measured up to 2 weeks; type: organism-based; set-up: dose 10-500 mg/kg; details: in vivo, 336 h
Cytochrome P450 2C19 [21] = biological target: T1, Cytochrome P450 2C19; test: Inhibition of […] in human liver microsomes measured after compound pre-incubation; type: ADME
Salmonella typhimurium [22] = test: Induction of mutagenicity in Salmonella Typhimurium TA 100 by mini-Ames assay; type: toxicity, organism-based; details: salmonella enterica subsp. enterica serovar typhimurium; method in brief: as §5
Rattus norvegicus [23] = test: Toxicity in rat assessed as soft and mucoid stool at 1000 to 2000 mg/kg measured up to 1 day; type: organism-based; set-up: dose 1000-2000 mg/kg; details: in vivo, 24 h; method in brief: as §3
[24] = Cmax in fed cynomolgus monkey at 100 mg/kg, po; type: ADME, organism-based, Macaca fascicularis; set-up: dose 100 mg/kg, route oral; details: in vivo; method in brief: as §1
[25] = Cmax in fed cynomolgus monkey at 10 mg/kg, po; type: ADME, organism-based, Macaca fascicularis; set-up: dose 10 mg/kg, route oral; details: in vivo; method in brief: as §1
Cytochrome P450 3A4 = Cytochrome P450 3A4 (Homo sapiens, UniProt P08684); test: Inhibition of CYP3A4 in human liver microsomes measured after concurrent incubation; type: ADME; method in brief: as §2
Cytochrome P450 1A2 [26] = biological target: T4, Cytochrome P450 1A2; test: Inhibition of CYP1A2 in human liver microsomes measured after concurrent incubation; type: ADME; method in brief: as §2

T2 sequence (P11712 whole entry): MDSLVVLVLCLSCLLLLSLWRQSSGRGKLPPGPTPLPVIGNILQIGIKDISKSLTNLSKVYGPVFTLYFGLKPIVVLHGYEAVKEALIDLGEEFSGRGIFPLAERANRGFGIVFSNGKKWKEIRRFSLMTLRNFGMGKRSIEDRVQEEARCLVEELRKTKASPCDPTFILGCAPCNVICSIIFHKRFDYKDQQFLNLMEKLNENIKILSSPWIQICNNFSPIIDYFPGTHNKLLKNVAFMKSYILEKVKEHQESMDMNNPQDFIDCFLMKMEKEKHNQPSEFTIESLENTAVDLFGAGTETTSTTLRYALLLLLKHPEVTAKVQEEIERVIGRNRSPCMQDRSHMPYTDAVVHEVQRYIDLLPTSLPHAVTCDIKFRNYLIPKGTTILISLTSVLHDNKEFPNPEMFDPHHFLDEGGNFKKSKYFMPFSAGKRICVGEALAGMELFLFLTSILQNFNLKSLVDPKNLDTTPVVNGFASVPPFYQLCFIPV
T1 sequence (P33261 whole entry): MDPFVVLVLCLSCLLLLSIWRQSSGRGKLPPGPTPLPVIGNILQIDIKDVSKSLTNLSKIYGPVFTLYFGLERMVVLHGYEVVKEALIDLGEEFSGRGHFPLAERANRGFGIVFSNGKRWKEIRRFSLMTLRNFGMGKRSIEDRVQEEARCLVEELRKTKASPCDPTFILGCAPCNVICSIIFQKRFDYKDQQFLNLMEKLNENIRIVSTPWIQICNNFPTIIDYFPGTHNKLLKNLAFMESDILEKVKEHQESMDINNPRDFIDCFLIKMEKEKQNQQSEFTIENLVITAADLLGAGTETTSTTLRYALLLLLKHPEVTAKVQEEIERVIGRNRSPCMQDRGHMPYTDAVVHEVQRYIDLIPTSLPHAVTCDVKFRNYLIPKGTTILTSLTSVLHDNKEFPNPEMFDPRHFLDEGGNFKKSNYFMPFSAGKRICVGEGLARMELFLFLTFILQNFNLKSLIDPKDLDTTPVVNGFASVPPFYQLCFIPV
Sequence of hERG (KCNH2) (Q12809 whole entry): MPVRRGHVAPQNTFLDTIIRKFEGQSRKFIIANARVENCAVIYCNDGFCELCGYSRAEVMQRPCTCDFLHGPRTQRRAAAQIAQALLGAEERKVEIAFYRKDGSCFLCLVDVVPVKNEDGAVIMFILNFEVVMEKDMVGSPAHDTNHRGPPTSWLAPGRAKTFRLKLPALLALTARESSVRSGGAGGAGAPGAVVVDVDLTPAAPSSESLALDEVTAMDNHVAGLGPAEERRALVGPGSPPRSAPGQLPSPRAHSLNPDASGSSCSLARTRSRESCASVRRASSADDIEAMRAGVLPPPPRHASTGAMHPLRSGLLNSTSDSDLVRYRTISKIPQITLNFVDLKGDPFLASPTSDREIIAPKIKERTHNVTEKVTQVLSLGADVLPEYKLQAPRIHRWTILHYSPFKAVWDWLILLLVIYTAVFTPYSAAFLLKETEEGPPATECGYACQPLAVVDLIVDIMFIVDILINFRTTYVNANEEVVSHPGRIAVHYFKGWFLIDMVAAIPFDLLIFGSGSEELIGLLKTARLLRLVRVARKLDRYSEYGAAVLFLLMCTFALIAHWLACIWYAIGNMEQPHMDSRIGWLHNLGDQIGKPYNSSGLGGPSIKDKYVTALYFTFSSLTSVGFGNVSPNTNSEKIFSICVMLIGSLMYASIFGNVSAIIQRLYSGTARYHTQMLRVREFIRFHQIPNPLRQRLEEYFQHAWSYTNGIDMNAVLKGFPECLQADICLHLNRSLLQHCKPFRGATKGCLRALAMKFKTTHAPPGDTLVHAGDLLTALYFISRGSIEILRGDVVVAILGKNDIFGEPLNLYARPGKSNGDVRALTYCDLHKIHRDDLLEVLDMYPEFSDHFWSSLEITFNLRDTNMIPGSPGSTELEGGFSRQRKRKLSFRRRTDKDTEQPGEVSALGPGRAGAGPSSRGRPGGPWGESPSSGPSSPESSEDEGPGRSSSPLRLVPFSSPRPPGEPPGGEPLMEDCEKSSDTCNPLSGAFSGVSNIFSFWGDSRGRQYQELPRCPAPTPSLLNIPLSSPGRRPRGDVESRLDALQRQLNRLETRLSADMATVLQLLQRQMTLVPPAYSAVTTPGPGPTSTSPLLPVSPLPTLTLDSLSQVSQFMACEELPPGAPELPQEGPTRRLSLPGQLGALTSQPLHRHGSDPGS
Sequence of Cytochrome P450 2D6 (P10635 whole entry): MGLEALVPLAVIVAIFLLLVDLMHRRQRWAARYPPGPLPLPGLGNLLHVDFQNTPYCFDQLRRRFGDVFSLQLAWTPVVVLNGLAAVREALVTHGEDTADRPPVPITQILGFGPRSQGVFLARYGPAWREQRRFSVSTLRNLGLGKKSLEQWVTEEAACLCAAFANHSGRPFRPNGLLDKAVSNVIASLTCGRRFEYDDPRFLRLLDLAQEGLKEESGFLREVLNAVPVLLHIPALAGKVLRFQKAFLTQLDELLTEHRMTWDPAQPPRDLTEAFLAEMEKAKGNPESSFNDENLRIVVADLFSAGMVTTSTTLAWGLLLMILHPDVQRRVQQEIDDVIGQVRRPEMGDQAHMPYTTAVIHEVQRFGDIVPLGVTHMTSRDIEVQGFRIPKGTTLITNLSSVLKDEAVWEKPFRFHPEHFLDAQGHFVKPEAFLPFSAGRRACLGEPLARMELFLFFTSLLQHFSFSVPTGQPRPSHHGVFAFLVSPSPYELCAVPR
Sequence of Cytochrome P450 3A4 (P08684 whole entry): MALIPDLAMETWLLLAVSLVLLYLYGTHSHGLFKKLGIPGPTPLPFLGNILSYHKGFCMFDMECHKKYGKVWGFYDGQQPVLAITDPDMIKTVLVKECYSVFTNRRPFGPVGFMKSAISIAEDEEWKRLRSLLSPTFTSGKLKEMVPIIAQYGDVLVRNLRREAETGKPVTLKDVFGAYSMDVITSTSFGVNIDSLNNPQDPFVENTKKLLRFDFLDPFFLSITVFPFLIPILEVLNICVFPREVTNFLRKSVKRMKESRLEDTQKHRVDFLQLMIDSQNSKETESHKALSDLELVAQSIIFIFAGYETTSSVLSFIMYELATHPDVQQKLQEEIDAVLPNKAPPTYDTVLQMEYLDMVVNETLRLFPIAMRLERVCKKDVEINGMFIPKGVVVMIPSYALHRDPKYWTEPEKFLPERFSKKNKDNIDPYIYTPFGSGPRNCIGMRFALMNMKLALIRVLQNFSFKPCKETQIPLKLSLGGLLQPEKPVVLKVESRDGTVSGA

Cc1cc2c(-c3ccc[nH]c3=O)c(C(=O)O)n(Cc3cc4ccccc4nc3Cl)c2cc1F
AUC [1]: 15 µM·h | IC50 (Cytochrome P450 2C19 [2]): > 50 µM | IC50 (Cytochrome P450 2C9 [3]): > 50 µM | AUC [4]: 176 µM·h | IC50 (Cytochrome P450 2C9 [5]): > 50 µM | Activity (Rattus norvegicus [6]): Non-toxic | IC50 [7]: 0.013 µM | Stability (Cynomolgus monkey): Stable | IC50 (Cytochrome P450 2D6): > 50 µM | Cmax [8]: 1.3 µM | Cmax [9]: 66 µM | AUC [10]: 375 µM·h | Cmax [11]: 32 µM | Cmax [12]: 65 µM | dose excreted [13]: 81% | inhibition at 2 µM (hERG (KCNH2)): 6% | Cmax [14]: 21 µM | IC50 (Cytochrome P450 2D4): > 50 µM | EC50 (Hepatitis C virus): 0.003 µM | IC50 (Cytochrome P450 1A2 [15]): > 50 µM | Activity (Salmonella typhimurium [16]): Non-toxic | AUC [17]: 1090 µM·h | AUC [18]: 17 µM·h | AUC [19]: 9 µM·h | Activity (Rattus norvegicus [20]): Non-toxic | IC50 (Cytochrome P450 2C19 [21]): > 50 µM | Activity (Salmonella typhimurium [22]): Non-toxic | Activity (Rattus norvegicus [23]): Toxic | Cmax [24]: 2 µM | Cmax [25]: 0.9 µM | IC50 (Cytochrome P450 3A4): > 50 µM | IC50 (Cytochrome P450 1A2 [26]): > 50 µM
